The results in this text go back to ChEMBL document CHEMBL4265871, “Novel alkylated azoles as potent antifungals” (Eur J Med Chem, 2017).

≈ marks a conversion by molar mass, not a printed value. Calls of active or inactive are those of the source. The calls are words filed in the database; no cut-off is given here. Bounds are passed on as bounds.

One data set has as its system Nakaseomyces glabratus. Put plainly: Antifungal activity against Candida glabrata ATCC 2001 incubated for 48 hrs by modified CLSI M27-A3 protocol based method. Type of data set: functional. Particulars: ATCC 2001, 48 h.
The test system of another data set is Pichia kudriavzevii. Description: Antifungal activity against Candida krusei ATCC 6258 incubated for 48 hrs by modified CLSI M27-A3 protocol based method. Type of data set: functional. Conditions: ATCC 6258, 48 h. The method, boiled down: (§1)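 For C. albicans ATCC 10231, C. krusei ATCC 6258 and C. parapsilosis ATCC 22019, MIC-0 was read, meaning complete growth inhibition. For azole controls, MIC-2 (50% growth inhibition) was reported instead. Caspofungin and voriconazole were tested here; other controls came from earlier work.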

Data set [1] deals with Candida albicans. Description: Antifungal activity against ITC and FLC-resistant Candida albicans ATCC MYA-90819 incubated for 48 hrs by modified CLSI M27-A3 protocol based method. The data set is classed as functional. Particulars: ATCC MYA-90819, 48 h.
Data set [2] deals with Candida albicans. Description: Antifungal activity against Candida albicans ATCC 64124 incubated for 48 hrs by modified CLSI M27-A3 protocol based method. Particulars: ATCC 64124, 48 h. The data set is classed as functional.
The subject of data set [3] is Candida albicans. Put plainly: Antifungal activity against Candida albicans ATCC 10231 at 0.5 to 4 times MIC incubated for 3 to 24 hrs by time kill assay.
The test system of data set [4] is Candida albicans. Description: Antifungal activity against ITC and FLC-susceptible Candida albicans ATCC MYA-2310 incubated for 48 hrs by modified CLSI M27-A3 protocol based method. Type of data set: functional. Conditions: ATCC MYA-2310, 48 h.
The next data set deals with Candida parapsilosis. Description: Antifungal activity against Candida parapsilosis ATCC 22019 incubated for 48 hrs by modified CLSI M27-A3 protocol based method. The data set is classed as functional. Particulars: Lodderomyces parapsilosis, ATCC 22019, 48 h; for MIC: read-out: MIC100. The method, boiled down:
as §1

In data set [5] the test system is Candida albicans. Description: Antifungal activity against ITC and FLC-resistant Candida albicans ATCC 1237 incubated for 48 hrs by modified CLSI M27-A3 protocol based method. The data set is classed as functional. Particulars: ATCC 1237, 48 h. An outline of the steps: (§2)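 Because these Candida strains show trailing growth, MIC-2 was read, meaning 50% growth inhibition. Caspofungin and voriconazole were tested here; other controls came from earlier work.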

In data set [6] the test system is Candida albicans. Put plainly: Antifungal activity against ITC and FLC-susceptible Candida albicans ATCC MYA-2876 incubated for 48 hrs by modified CLSI M27-A3 protocol based method. Type of data set: functional. Particulars: ATCC MYA-2876, 48 h. The method, boiled down: as §2
Another data set concerns Aspergillus nidulans. Put plainly: Antifungal activity against Aspergillus nidulans ATCC 38163 incubated for 48 hrs by CLSI M38-A2 protocol based method. The data set is classed as functional. Conditions: ATCC 38163, 48 h; for MIC: read-out: MIC100.
The next data set has as its system Aspergillus terreus. Put plainly: Antifungal activity against Aspergillus terreus ATCC MYA-3633 incubated for 48 hrs by CLSI M38-A2 protocol based method. The data set is classed as functional. Particulars: ATCC MYA-3633, 48 h; for MIC: read-out: MIC100.
Data set [7] relates to Candida albicans. Description: Antifungal activity against ITC and FLC-resistant Candida albicans ATCC MYA-1003 incubated for 48 hrs by modified CLSI M27-A3 protocol based method. The data set is classed as functional. Particulars: ATCC MYA-1003, 48 h. The method, boiled down:
as §2

In the next data set the test system is A549. Description: Toxicity in human A549 cells assessed as cell viability at 15.6 ug/ml incubated for 24 hrs by resazurin dye based assay. Particulars: a549, 24 h.
Data set [8] in a line: Hemolytic activity in mouse erythrocytes assessed as hemolysis level at 125 ug/ml incubated for 1 hr at 37 degC. The data set is classed as ADME, cell-based, Erythrocyte. Particulars: read-out: Activity. An outline of the steps:
(§3)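 Mouse erythrocytes incubated 1 h at 37 °C with test agents over 1.95 to 125 µg/mL. Percent lysis is read for each concentration.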

A short description of data set [9]: Hemolytic activity in mouse erythrocytes assessed as hemolysis level at 3.9 ug/ml incubated for 1 hr at 37 degC. The data set is classed as ADME, cell-based, Erythrocyte. Conditions: read-out: Activity. The method, boiled down:
as §3

The next data set has as its system BEAS-2B. Put plainly: Toxicity in human BEAS2B cells assessed as cell viability at 15.6 ug/ml incubated for 24 hrs by resazurin dye based assay.
Data set [10] can be described thus: Hemolytic activity in mouse erythrocytes assessed as hemolysis level at 31.3 ug/ml incubated for 1 hr at 37 degC. Particulars: read-out: Activity. The data set is classed as ADME, cell-based, Erythrocyte. The method, boiled down: as §3
Data set [11] is described as follows: Hemolytic activity in mouse erythrocytes assessed as hemolysis level at 1.95 ug/ml incubated for 1 hr at 37 degC. Type of data set: ADME, cell-based, Erythrocyte. Particulars: read-out: Activity. An outline of the steps:
as §3

Data set [12] in a line: Hemolytic activity in mouse erythrocytes assessed as hemolysis level at 7.8 ug/ml incubated for 1 hr at 37 degC. Conditions: read-out: Activity. Type of data set: ADME, cell-based, Erythrocyte. An outline of the steps:
as §3

The next data set can be described thus: in vitro. Conditions: mouse, erythrocyte.
The nature of data set [13]: Hemolytic activity in mouse erythrocytes assessed as hemolysis level at 15.6 ug/ml incubated for 1 hr at 37 degC. Type of data set: ADME, cell-based, Erythrocyte. Conditions: read-out: Activity. An outline of the steps: as §3
The test system of a further data set is Aspergillus flavus. Put plainly: Antifungal activity against Aspergillus flavus ATCC MYA-3631 incubated for 48 hrs by CLSI M38-A2 protocol based method. Type of data set: functional. Conditions: ATCC MYA-3631, 48 h, read-out: MIC100.
In data set [14] the test system is Candida albicans. Put plainly: Induction of membrane permeabilization in Candida albicans ATCC 10231 at 1 to 4 times MIC incubated for 1 hr by propidium iodide staining based fluorescence microscopy. Type of data set: functional, organism-based. The method, boiled down: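 C. albicans ATCC 10231 treated at 1× and 4× MIC and stained with propidium iodide, a membrane-impermeant dye, to detect membrane damage. Untreated cells, FLC (7.8 µg/mL) and KANB (C14) (7.8 µg/mL) serve as comparators.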

Data set [15] deals with Candida albicans. Description: Antifungal activity against Candida albicans ATCC 10231 incubated for 48 hrs by modified CLSI M27-A3 protocol based method. The data set is classed as functional. Particulars: ATCC 10231, 48 h, read-out: MIC100. The method, boiled down: as §1

As for `C[C@@H](c1ncncc1F)[C@](O)(Cn1cncn1)c1ccc(F)cc1F` [VORICONAZOLE], the MIC50 is 0.17 µM (≈ 0.0594 µg/mL) against Nakaseomyces glabratus; 0.34 µM (≈ 0.119 µg/mL) against Pichia kudriavzevii; 5.6 µM (≈ 1.96 µg/mL) against Candida albicans [1]; 11.2 µM (≈ 3.91 µg/mL) with Candida albicans [2]; 2.8 µM (≈ 0.978 µg/mL) in the data set on Candida albicans [4]; under 0.06 µM in the data set with Candida parapsilosis. Moreover, the MIC50 against Candida albicans [5] was 22.3 µM (≈ 7.79 µg/mL); against Candida albicans [6], 5.6 µM (≈ 1.96 µg/mL); against Aspergillus nidulans it was 0.06 µM (≈ 0.021 µg/mL); against Aspergillus terreus, 0.34 µM (≈ 0.119 µg/mL); against Candida albicans [7], 5.6 µM (≈ 1.96 µg/mL). For the same compound, the Activity entry in the data set on Candida albicans [3] was “Dose-dependent effect”.
As for `C[C@@H]1[C@H](O)[C@@H](C)/C=C/C=C/C=C/C=C/C=C/C=C/C=C/[C@H](O[C@@H]2O[C@H](C)[C@@H](O)[C@H](N)[C@@H]2O)C[C@@H]2O[C@](O)(C[C@@H](O)C[C@@H](O)[C@H](O)CC[C@@H](O)C[C@@H](O)CC(=O)O[C@H]1C)C[C@H](O)[C@H]2C(=O)O` [AMPHOTERICIN B], the viability in the data set on A549 and in the data set on BEAS-2B was 30% throughout. In addition, the MIC in the data set on Nakaseomyces glabratus worked out at 2.1 µM (≈ 1.94 µg/mL); in the data set with Candida albicans [1], 1.1 µM (≈ 1.02 µg/mL); in the data set on Candida albicans [4] (read-out: MIC100), 2.1 µM (≈ 1.94 µg/mL); with Candida parapsilosis, 2.1 µM (≈ 1.94 µg/mL); in the data set on Candida albicans [6] (read-out: MIC100), 2.1 µM (≈ 1.94 µg/mL); in the data set on Aspergillus nidulans, 16.9 µM (≈ 15.6 µg/mL). Also, in the data set on Aspergillus terreus, the MIC amounted to 4.2 µM (≈ 3.88 µg/mL). Also, the hemolysis at 1 h, 125 ug/ml in data set [8] came out at 92.6%. Further, the hemolysis at 1 h, 3.9 ug/ml in data set [9] amounted to 3.4%. The hemolysis at 1 h, 31.3 ug/ml in data set [10] stood at 80%. For the same compound, the hemolysis at 1 h, 1.95 ug/ml in [11] was determined as 1.7%. The hemolysis at 1 h, 7.8 ug/ml in data set [12] was 3.7%. Moreover, in the data set “in vitro”, the hemolysis at 1 h is 90.3%. Besides, the hemolysis at 1 h, 15.6 ug/ml in [13] worked out at 32%.
For `CCCCCCCCCCC(O)(Cn1cncn1)c1ccc(F)cc1F` (configuration not stated), the MIC in the data set on Aspergillus flavus is over 85.6 µM; with Pichia kudriavzevii (read-out: MIC100) it was 0.66 µM (≈ 0.241 µg/mL); with Candida parapsilosis it was 0.33 µM (≈ 0.121 µg/mL); in the data set with Candida albicans [15], 21.3 µM (≈ 7.78 µg/mL); with Aspergillus nidulans, 0.66 µM (≈ 0.241 µg/mL); in the data set with Aspergillus terreus it was 10.7 µM (≈ 3.91 µg/mL). The MIC50 in the data set on Nakaseomyces glabratus was 21.3 µM (≈ 7.78 µg/mL); in the data set with Candida albicans [1], 85.6 µM (≈ 31.3 µg/mL); against Candida albicans [2] it was 42.7 µM (≈ 15.6 µg/mL); in the data set with Candida albicans [4], 21.3 µM (≈ 7.78 µg/mL); in the data set with Candida albicans [5], over 85.6 µM; against Candida albicans [6] it was 21.3 µM (≈ 7.78 µg/mL). This compound returned an MIC50 in the data set on Candida albicans [7] of over 85.6 µM. For the same compound, the result in the data set with Candida albicans [14] was inactive.
